Experimental data reported in ChEMBL document CHEMBL3868583, “6-Aryl substituted 4-(4-cyanomethyl) phenylamino quinazolines as a new class of isoform-selective PI3K-alpha inhibitors” (Eur J Med Chem, 2016).

Legend:
[1] = target: T1, Phosphatidylinositol 4,5-bisphosphate 3-kinase catalytic subunit alpha isoform (Homo sapiens, UniProt P42336); experiment: Inhibition of PI3Kalpha (unknown origin) using diC8 PIP2 as substrate after 80 mins by ADP-glo assay
[2] = target: T2, Phosphatidylinositol 4,5-bisphosphate 3-kinase catalytic subunit beta isoform (Homo sapiens, UniProt P42338); experiment: Inhibition of PI3Kbeta (unknown origin) using diC8 PIP2 as substrate after 60 mins by ADP-glo assay
T2 sequence (P42338 whole entry, canonical isoform): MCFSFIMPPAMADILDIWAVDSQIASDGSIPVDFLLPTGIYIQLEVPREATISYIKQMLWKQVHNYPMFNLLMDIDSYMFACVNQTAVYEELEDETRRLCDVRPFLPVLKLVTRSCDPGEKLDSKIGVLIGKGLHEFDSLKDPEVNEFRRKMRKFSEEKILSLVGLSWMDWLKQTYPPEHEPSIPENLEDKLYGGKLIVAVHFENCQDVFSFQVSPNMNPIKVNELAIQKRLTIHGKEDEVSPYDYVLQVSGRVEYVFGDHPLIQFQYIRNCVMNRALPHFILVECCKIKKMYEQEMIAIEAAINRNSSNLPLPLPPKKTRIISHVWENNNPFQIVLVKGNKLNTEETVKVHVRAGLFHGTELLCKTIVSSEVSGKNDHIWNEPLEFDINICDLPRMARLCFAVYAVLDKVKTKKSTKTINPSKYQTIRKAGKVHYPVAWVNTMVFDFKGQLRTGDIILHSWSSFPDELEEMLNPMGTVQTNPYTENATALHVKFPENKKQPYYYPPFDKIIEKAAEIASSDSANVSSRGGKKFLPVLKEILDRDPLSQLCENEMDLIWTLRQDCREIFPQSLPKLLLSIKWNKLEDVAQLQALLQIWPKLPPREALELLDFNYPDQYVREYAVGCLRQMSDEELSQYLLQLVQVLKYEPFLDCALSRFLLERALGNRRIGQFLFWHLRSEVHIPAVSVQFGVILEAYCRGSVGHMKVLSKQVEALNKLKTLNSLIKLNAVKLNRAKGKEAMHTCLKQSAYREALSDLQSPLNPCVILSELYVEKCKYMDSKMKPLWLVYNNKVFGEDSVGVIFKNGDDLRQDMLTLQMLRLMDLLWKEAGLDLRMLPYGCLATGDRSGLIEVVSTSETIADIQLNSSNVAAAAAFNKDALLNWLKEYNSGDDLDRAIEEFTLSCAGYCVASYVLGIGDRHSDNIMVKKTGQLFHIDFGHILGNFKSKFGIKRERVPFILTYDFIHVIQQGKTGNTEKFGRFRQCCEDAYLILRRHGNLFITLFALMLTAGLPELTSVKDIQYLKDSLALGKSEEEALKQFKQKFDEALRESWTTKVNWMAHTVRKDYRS

[3] = target: T3, Phosphatidylinositol 4,5-bisphosphate 3-kinase catalytic subunit delta isoform (Homo sapiens, UniProt O00329); experiment: Inhibition of PI3Kdelta (unknown origin) using diC8 PIP2 as substrate after 120 mins by ADP-glo assay
T3 sequence (O00329 whole entry): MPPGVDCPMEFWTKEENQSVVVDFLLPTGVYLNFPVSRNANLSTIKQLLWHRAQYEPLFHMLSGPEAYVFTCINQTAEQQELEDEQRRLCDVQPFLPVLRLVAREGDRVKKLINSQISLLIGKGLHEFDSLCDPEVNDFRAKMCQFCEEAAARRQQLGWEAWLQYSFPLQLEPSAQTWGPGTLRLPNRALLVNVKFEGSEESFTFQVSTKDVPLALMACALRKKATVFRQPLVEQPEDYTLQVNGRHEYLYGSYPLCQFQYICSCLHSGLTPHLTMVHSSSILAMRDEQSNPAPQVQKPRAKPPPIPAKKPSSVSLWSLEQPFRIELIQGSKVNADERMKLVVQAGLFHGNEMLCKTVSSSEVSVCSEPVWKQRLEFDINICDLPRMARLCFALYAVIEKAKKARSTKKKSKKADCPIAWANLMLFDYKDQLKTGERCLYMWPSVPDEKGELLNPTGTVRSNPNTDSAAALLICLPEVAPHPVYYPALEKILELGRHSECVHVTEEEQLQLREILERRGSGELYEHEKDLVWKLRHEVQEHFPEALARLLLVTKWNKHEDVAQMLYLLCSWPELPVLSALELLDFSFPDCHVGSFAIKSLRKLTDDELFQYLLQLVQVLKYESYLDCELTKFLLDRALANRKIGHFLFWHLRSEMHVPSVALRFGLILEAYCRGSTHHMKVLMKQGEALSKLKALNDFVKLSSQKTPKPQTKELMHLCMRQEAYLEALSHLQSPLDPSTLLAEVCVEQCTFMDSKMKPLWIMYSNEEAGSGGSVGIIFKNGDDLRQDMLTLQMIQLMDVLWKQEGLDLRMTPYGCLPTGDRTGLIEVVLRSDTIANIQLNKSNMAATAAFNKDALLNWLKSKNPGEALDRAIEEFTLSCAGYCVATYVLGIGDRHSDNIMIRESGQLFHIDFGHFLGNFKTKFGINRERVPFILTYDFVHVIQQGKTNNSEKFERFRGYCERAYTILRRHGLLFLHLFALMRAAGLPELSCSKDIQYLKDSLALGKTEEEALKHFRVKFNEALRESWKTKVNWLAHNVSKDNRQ
In short: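 Delta isoform reacted 120 min in glycine-NaOH pH 8.5 buffer (50 mM KCl, 2.5 mM MgCl2, 1 mM DTT, 0.05% CHAPS) with 0.01 mM ATP and 0.05 mM diC8 PIP2; ADP formed detected by ADP-Glo (40 min) plus detection buffer (40 min) luminescence. Dundee profiling centre.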

[4] = target: T4, Phosphatidylinositol 4,5-bisphosphate 3-kinase catalytic subunit gamma isoform (Homo sapiens, UniProt P48736); experiment: Inhibition of PI3Kgamma (unknown origin) using diC8 PIP2 as substrate after 75 mins by ADP-glo assay
T4 sequence (P48736 whole entry, canonical isoform): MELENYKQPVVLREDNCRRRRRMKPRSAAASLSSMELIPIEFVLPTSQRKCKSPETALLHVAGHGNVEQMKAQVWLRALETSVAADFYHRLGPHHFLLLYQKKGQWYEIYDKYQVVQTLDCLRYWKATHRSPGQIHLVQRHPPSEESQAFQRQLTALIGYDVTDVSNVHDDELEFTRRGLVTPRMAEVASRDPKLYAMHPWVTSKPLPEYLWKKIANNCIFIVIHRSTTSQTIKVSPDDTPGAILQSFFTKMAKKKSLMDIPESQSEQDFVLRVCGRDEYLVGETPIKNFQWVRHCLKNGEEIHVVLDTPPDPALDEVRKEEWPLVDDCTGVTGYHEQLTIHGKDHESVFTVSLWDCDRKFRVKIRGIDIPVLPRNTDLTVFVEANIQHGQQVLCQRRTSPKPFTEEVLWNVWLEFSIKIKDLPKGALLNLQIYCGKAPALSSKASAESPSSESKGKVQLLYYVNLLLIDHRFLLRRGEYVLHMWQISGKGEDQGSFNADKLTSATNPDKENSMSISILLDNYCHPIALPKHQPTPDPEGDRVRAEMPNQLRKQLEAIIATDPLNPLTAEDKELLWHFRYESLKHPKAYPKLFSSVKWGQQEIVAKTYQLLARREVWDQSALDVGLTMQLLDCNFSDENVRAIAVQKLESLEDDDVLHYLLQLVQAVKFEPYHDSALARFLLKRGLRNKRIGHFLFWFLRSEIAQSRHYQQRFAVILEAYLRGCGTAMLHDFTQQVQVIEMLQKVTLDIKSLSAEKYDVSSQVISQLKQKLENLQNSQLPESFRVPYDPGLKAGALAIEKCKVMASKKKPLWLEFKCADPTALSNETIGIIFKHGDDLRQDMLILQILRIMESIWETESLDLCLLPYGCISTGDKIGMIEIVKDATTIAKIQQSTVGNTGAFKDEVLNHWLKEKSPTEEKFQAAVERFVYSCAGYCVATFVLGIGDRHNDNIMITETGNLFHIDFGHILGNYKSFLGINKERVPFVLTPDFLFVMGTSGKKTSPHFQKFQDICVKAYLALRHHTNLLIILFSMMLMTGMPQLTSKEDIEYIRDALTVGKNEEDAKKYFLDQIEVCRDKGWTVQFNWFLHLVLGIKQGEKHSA

[5] = Cytotoxicity against human HL60 cells assessed as cell growth inhibition after 48 hrs by MTT assay; assay type: functional; settings: HL-60, 48 h
In short: (§1)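 MTT assay: 3 × 10^3 cells/well seeded, compounds added after 24 h at final […], 48 h exposure. MTT (2.5 mg/mL in PBS) added, formazan dissolved in DMSO, absorbance 570 nm. Viability as % of untreated; three independent experiments, mean ± SD.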

[6] = Cytotoxicity against human A375 cells assessed as cell growth inhibition after 48 hrs by MTT assay; assay type: functional; settings: A-375, 48 h; in short: as §1
[7] = Cytotoxicity against human MCF7 cells assessed as cell growth inhibition after 48 hrs by MTT assay; assay type: functional; settings: MCF7, 48 h; in short: as §1
[8] = Cytotoxicity against human PANC1 cells assessed as cell growth inhibition after 48 hrs by MTT assay; assay type: functional; settings: PANC-1, 48 h; in short: as §1
[9] = Cytotoxicity against human PC3 cells assessed as cell growth inhibition after 48 hrs by MTT assay; assay type: functional; settings: PC-3, 48 h; in short: as §1
[10] = target: T1, Phosphatidylinositol 4,5-bisphosphate 3-kinase catalytic subunit alpha isoform; experiment: Inhibition of PI3Kalpha (unknown origin)
In short: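 Run by a kinase profiling service. Reaction 80 min. ADP-Glo reagent added for 40 min, then kinase detection buffer for 40 min. Luminescence read.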

[11] = target: T2, Phosphatidylinositol 4,5-bisphosphate 3-kinase catalytic subunit beta isoform; experiment: Inhibition of PI3Kbeta (unknown origin)
[12] = target: T3, Phosphatidylinositol 4,5-bisphosphate 3-kinase catalytic subunit delta isoform; experiment: Inhibition of PI3Kdelta (unknown origin)
In short: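 Substrate was 0.05 mM diC8 PIP2 with 0.01 mM ATP, and the kinase reaction ran 120 min. ADP produced was read by ADP-Glo luminescence: 40 min with ADP-Glo reagent, then 40 min with detection buffer.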

[13] = target: T4, Phosphatidylinositol 4,5-bisphosphate 3-kinase catalytic subunit gamma isoform
[14] = target: T1, Phosphatidylinositol 4,5-bisphosphate 3-kinase catalytic subunit alpha isoform; experiment: Inhibition of PI3Kalpha (unknown origin) using diC8 PIP2 as substrate at 0.5 uM after 80 mins by ADP-glo assay
Homo sapiens [15] = species: Homo sapiens; experiment: Selectivity ratio of IC50 for PI3Kdelta (unknown origin) to IC50 for PI3Kalpha (unknown origin)
Homo sapiens [16] = species: Homo sapiens; experiment: Selectivity ratio of IC50 for PI3Kgamma (unknown origin) to IC50 for PI3Kalpha (unknown origin)
Homo sapiens [17] = species: Homo sapiens; experiment: Selectivity ratio of IC50 for PI3Kbeta (unknown origin) to IC50 for PI3Kalpha (unknown origin)
Mus musculus [18] = experiment: Toxicity in Swiss mouse implanted with Swiss mouse EAC cells assessed as body weight at 20 mg/kg, ip administered for 1 to 9 days measured on day 1 (reference value: 22.8 g); assay type: organism-based, Ehrlich; settings: in vivo
In short: (§2)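 1×10^7 EAC cells injected intraperitoneally into Swiss mice on day 0. Mice randomized next day: treated groups n=7, saline control n=10 (0.2 ml i.p.). Dosing i.p. days 1–9. Sacrifice on day 12; ascitic fluid collected from the peritoneal cavity. % tumor growth inhibition from total tumor cell count versus control. Body weight and mortality tracked.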

Mus musculus [19] = experiment: Toxicity in Swiss mouse implanted with Swiss mouse EAC cells assessed as body weight at 20 mg/kg, ip administered for 1 to 9 days measured on day 5 (reference value: 26.2 g); assay type: organism-based, Ehrlich; settings: in vivo; in short: as §2
Mus musculus [20] = experiment: Toxicity in Swiss mouse implanted with Swiss mouse EAC cells assessed as body weight at 20 mg/kg, ip administered for 1 to 9 days measured on day 9 (reference value: 27.7 g); assay type: organism-based, Ehrlich; settings: in vivo; in short: as §2
Mus musculus [21] = experiment: Toxicity in Swiss mouse implanted with Swiss mouse EAC cells assessed as body weight at 20 mg/kg, ip administered for 1 to 9 days measured on day 12 (reference value: 28.4 g); assay type: organism-based, Ehrlich; settings: in vivo; in short: as §2
[22] = Anticancer activity against Swiss mouse EAC cells implanted in Swiss mouse assessed as tumor growth inhibition at 20 mg/kg, ip administered for 1 to 9 days measured on day 12 relative to control; assay type: functional; settings: Ehrlich, read-out: TGI; in short: as §2
Mus musculus [23] = experiment: Toxicity in Swiss mouse implanted with Swiss mouse EAC cells assessed as mortality at 20 mg/kg, ip administered for 1 to 9 days measured on day 12; assay type: organism-based, Ehrlich; settings: in vivo; in short: as §2
Mus musculus [24] = experiment: Toxicity in Swiss mouse implanted with Swiss mouse EAT cells assessed as body weight at 22 mg/kg, ip administered for 1 to 9 days measured on day 1 (reference value: 21.6 g); assay type: organism-based; settings: in vivo
In short: (§3)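 EAC cells harvested from 8–10-day ascitic Swiss mice; 1×10^7 cells injected intramuscularly into right thigh of Swiss male mice on day 0. Randomized next day: treated n=7, saline control n=10 (0.2 ml i.p.). Dosing i.p. days 1–9. […] Body weight and mortality tracked.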

Mus musculus [25] = experiment: Toxicity in Swiss mouse implanted with Swiss mouse EAT cells assessed as body weight at 22 mg/kg, ip administered for 1 to 9 days measured on day 5 (reference value: 22.6 g); assay type: organism-based; settings: in vivo; in short: as §3
Mus musculus [26] = experiment: Toxicity in Swiss mouse implanted with Swiss mouse EAT cells assessed as body weight at 22 mg/kg, ip administered for 1 to 9 days measured on day 9 (reference value: 22.8 g); assay type: organism-based; settings: in vivo; in short: as §3
Mus musculus [27] = experiment: Toxicity in Swiss mouse implanted with Swiss mouse EAT cells assessed as body weight at 22 mg/kg, ip administered for 1 to 9 days measured on day 13 (reference value: 24.1 g); assay type: organism-based; settings: in vivo; in short: as §3
Mus musculus [28] = experiment: Toxicity in Swiss mouse implanted with Swiss mouse EAT cells assessed as mortality at 22 mg/kg, ip administered for 1 to 9 days measured on day 9 and 13; assay type: organism-based; settings: in vivo; in short: as §3
[29] = Anticancer activity against Swiss mouse EAT cells implanted in Swiss mouse assessed as tumor growth inhibition at 22 mg/kg, ip administered for 1 to 9 days measured on day 13 relative to control; assay type: functional; settings: read-out: TGI

T1 sequence (P42336 whole entry, canonical isoform): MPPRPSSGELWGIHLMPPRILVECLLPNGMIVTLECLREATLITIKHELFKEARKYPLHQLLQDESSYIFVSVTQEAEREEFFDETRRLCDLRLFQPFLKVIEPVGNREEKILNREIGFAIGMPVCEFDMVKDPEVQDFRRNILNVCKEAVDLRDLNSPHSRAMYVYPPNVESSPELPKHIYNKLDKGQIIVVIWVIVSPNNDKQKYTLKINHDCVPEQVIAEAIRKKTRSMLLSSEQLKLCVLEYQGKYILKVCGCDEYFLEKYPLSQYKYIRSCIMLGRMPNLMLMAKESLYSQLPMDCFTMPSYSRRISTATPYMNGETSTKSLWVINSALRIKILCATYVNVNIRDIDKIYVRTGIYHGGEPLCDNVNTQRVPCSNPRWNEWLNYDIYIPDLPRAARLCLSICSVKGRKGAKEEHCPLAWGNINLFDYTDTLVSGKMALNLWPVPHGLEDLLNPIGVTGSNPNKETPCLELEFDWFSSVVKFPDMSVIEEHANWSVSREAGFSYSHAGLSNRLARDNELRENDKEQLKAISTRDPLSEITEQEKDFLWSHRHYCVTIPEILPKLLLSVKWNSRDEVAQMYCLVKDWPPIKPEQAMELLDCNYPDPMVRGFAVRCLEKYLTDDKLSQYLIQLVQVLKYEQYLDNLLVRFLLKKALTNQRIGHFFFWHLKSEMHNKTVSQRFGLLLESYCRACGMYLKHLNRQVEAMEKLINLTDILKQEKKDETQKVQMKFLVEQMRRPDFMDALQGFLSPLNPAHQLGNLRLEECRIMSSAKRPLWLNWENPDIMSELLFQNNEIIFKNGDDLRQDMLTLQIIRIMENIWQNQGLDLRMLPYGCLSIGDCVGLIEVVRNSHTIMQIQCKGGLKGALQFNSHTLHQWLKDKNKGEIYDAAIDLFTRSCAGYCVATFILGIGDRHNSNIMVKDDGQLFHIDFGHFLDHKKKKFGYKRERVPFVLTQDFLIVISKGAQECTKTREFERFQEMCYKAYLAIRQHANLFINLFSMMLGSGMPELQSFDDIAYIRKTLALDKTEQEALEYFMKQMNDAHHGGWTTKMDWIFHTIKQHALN

COc1cc2ncnc(Nc3ccc(CC#N)cc3)c2cc1OC
IC50 [1]: 47 µM | IC50 [2]: 19 µM | IC50 [3]: 55 µM | IC50 [4]: 40 µM | GI50 [5]: 47 µM | GI50 [6]: 19 µM | GI50 [7]: 40 µM | GI50 [8]: 55 µM | GI50 [9]: 34 µM

Nc1nc2cc(-c3ccc4ncc(C(=O)N5CCOCC5)n4c3)ccc2o1 [SERABELISIB]
IC50 [10]: 0.015 µM | IC50 [11]: 4.5 µM | IC50 [12]: 13.9 µM | IC50 [13]: 1.9 µM

N#CCc1ccc(Nc2ncnc3ccc(-c4ccccc4)cc23)cc1
IC50 [1]: 0.475 µM | IC50 [2]: > 10 µM | IC50 [3]: > 10 µM | IC50 [4]: 6.95 µM | inhibition [14]: 36.8% | Ratio IC50 (Homo sapiens [15]): > 21 | Ratio IC50 (Homo sapiens [16]): 14.6 | Ratio IC50 (Homo sapiens [17]): > 21 | GI50 [5]: 23 µM | GI50 [6]: 38 µM | GI50 [7]: 14 µM | GI50 [8]: 38 µM | GI50 [9]: 26 µM

O=c1[nH]cc(F)c(=O)[nH]1 [FLUOROURACIL]
Activity (Mus musculus [18]): 21.42 g | Activity (Mus musculus [19]): 22 g | Activity (Mus musculus [20]): 21.28 g | Activity (Mus musculus [21]): 20.42 g | inhibition in vivo at 20 mg/kg [22]: 96.9% | Activity (Mus musculus [23]): Non-Toxic | Activity (Mus musculus [24]): 20.14 g | Activity (Mus musculus [25]): 20.85 g | Activity (Mus musculus [26]): 21 g | Activity (Mus musculus [27]): 22.14 g | Activity (Mus musculus [28]): Non-Toxic | inhibition in vivo at 22 mg/kg [29]: 50%
